Reference: article PMC5413378 (Cancer research, 2017)
pIC50, pKi: −log10 of the molar value.

What was measured:
WHIM24 PDX model = test: WHIM24 PDX efficacy study; format: in vivo; conditions: for antitumor activity: 3 times per week for 3 weeks; for weight loss or apparent toxicity: WHIM24 model
How it was run: (§1)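 SCID mice bearing MDA-MB-231 xenografts or serially passaged WHIM24 PDX tumours were randomised once tumours reached 80-200 mm3. Test compound was given IV in 10% PEG400: 3% Cremophor: 87% PBS, 3 times per week for 3 weeks. Tumour size and body weight were measured 2-3 times weekly. Volume was (length×width2)/2, and TGI used group medians. Data are mean ± SEM (n=7-8), with two-tailed t test versus vehicle.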

[1] = tested on: MDA-MB-468 xenograft model; test: MDA-MB-468 xenograft efficacy study; format: in vivo, SCID mice; conditions: 10 mg/kg, IV, 3 times per week for 2-3 weeks
[2] = PK analysis in MDA-MB-468 xenograft model; format: in vivo, mice; conditions: MDA-MB-468 model
[3] = Pharmacokinetics in WHIM24 tumor-bearing mice; format: in vivo; conditions: single dose 10 mg/kg, at 1 and 3 h; concentrations diminished rapidly
normal mouse tissues = test: Toxicity in immune-competent Balb/c mice; format: in vivo; conditions: 5 mg/kg intravenously, daily, 5 days a week for 2 weeks
How it was run: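 Immune-competent Balb/c mice received test compound intravenously, daily, 5 days a week for 2 weeks. Animals were sacrificed at the end of treatment, and tissues were examined for damage.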

BRD4 = BRD4 (Mus musculus, UniProt Q9ESU6); test: BRD4 protein in mouse liver tissue; format: in vivo; conditions: single dose 5 mg/kg
[4] = tested on: MDA-MB-231 xenograft model; test: MDA-MB-231 xenograft efficacy study; format: in vivo; conditions: for antitumor activity: IV; for weight loss or overt toxicity: MDA-MB-231 model
How it was run: as §1

TNBC cell lines [5] = format: cell-based, human
BRD2, BRD3 and BRD4 = test: BET protein depletion by immunoblotting in TNBC cell lines; format: cell-based, human; conditions: for concentration giving near-complete depletion of BRD2-4 proteins / effect on BET protein levels: TNBC cell lines; for effect on BET protein levels: immunoblotting
MCL1 = MCL1 expression by qRT-PCR and immunoblotting; format: cell-based, human; conditions: for expression of BRD2 and MCL1: MDA-MB-468 cells, 12 h immunoblotting, JQ1 2000 nM, dBET1 500 nM
[6] = PK analysis in MDA-MB-231 xenograft model; format: in vivo, mice; conditions: MDA-MB-231 model
MDA-MB-468 cells = test: Proteomic profiling; format: cell-based, human; conditions: 2 h
[7] = tested on: caspase-3 and poly(ADP-ribose) polymerase (PARP); test: Caspase-3 and PARP cleavage by immunoblotting; format: cell-based, human; conditions: as low as
[8] = tested on: MDA-MB-453 xenograft model; test: MDA-MB-453 xenograft efficacy study; format: in vivo; conditions: for weight loss or apparent toxicity: MDA-MB-453 model
How it was run: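 Five million MDA-MB-453 cells were implanted subcutaneously in SCID mice, which were randomised at tumour size 80-200 mm3. Dosing was IV in 10% PEG400: 3% Cremophor: 87% PBS, or oral in 2% TPGS: 98% PEG200. Tumours and body weight were measured every 2-3 days. Volume was (length×width2)/2, and TGI (%) = (Vc-Vt)/(Vc-Vo)×100 using medians. Two-tailed t test versus vehicle; n=7-8.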

BET proteins [9] = test: Pharmacodynamic analysis in WHIM24 tumors; format: in vivo, SCID mice
TNBC cell lines [10] = test: CellTiter Glo cell viability assay in a panel of 13 TNBC cell lines; format: cell-based, human; conditions: for pIC50: read-out: IC50 growth inhibition, in 9 of the 13 cell lines, 4 days
BET proteins [11] = test: PD analysis in MDA-MB-468 xenograft tumors; format: in vivo, SCID mice; conditions: single dose 5 mg/kg, 1-3 h post drug exposure
BET proteins [12] = test: PD analysis in MDA-MB-231 xenograft tumors; format: in vivo, SCID mice; conditions: single dose 5 mg/kg, 1-3 h post drug exposure
BET proteins [13] = test: Binding to BET proteins
TNBC cell lines [14] = test: Annexin V-PI apoptosis flow cytometry analysis; format: cell-based, human

For `CCn1nc(C2CC2)cc1Nc1nc(C(=O)NCCCOCCOCCOCCCNc2cccc3c2C(=O)N(C2CCC(=O)NC2=O)C3=O)nc2[nH]c3cc(-c4c(C)noc4C)c(OC)cc3c12` (stereo not drawn) [BETd-246], the antitumor activity (WHIM24 PDX model; 5 mg/kg, IV) was “effectively inhibited WHIM24 tumor growth”, the antitumor activity (WHIM24 PDX model; 10 mg/kg, during treatment) was “partial tumor regression” and the “weight loss or apparent toxicity” value (WHIM24 PDX model) was “Neither BETi-211 nor BETd-246 caused significant weight loss”. The antitumor activity [1] was “no antitumor activity”, the “drug exposure in plasma and xenograft tumor tissue” value [2] was “very limited drug exposure” and the “drug exposure in plasma and WHIM24 tumors” value [3] was “reasonable drug exposure”. For the same molecule, the “toxicity in normal mouse tissues” value (normal mouse tissues) was “no significant toxicity”, the “BRD4 protein in mouse liver tissue” value (BRD4) was “effectively reduce BRD4 protein” and the antitumor activity ([4]; 10 mg/kg, 3 times per week for 2-3 weeks) was “very limited”. For the same molecule, the “weight loss or overt toxicity” value [4] was “Neither BETd-246 nor BETd-260 caused significant weight loss”, the “synergy in combination with BM-1197, ABT-263 and A-1155463” value (TNBC cell lines [5]; in 6 of the 7 cell lines) was “Modest to strong synergy” and the “strong synergistic induction of apoptosis in combination with ABT-199” value (TNBC cell lines [5]; panel of TNBC cell lines) was “only observed in MDA-MB-468”. The “concentration giving near-complete depletion of BRD2-4 proteins” value (BRD2, BRD3 and BRD4; 1 h treatment) was 30 to 100 nM, the “concentration giving near-complete depletion of BRD2-4 proteins” value (BRD2, BRD3 and BRD4; 3 h treatment) was 10 to 30 nM and the “lowest concentration giving significant down-regulation of MCL1 mRNA” value (MCL1; as low as, MDA-MB-468, 8 h, qRT-PCR) was 10 nM. The “drug exposure in plasma and xenograft tumor tissue” value [6] was “very limited drug exposure”, the “decrease of BRD2, BRD3 and BRD4 protein levels” value (MDA-MB-468 cells; 100 nM, MDA-MB-468, p<0.05, only proteins decreased out of ~5500 quantified) was ≥ 2 fold and the “lowest concentration giving profound cleavage of caspase-3 and PARP” value [7] was 10 nM. The “weight loss or apparent toxicity” value [8] was “No significant weight loss”, the “MCL1 protein levels in tumors” value (BET proteins [9]; as early as 3 h after treatment) was “markedly reduced” and the “duration of BET protein reduction in tumors” value (BET proteins [9]; single IV dose 10 mg/kg) was “at least 9 h”. For the same molecule, the “reduction of the levels of BET proteins in tumors” value (BET proteins [9]; single IV dose 10 mg/kg, as early as 1 h) was > 80%, the IC90 (TNBC cell lines [10]; in 7 of the 13 cell lines) was < 100 nM and the pIC50 (TNBC cell lines [10]) was > 8.00.
With `CCn1nc(C2CC2)cc1Nc1nc(C(=O)NCCCCCc2cccc3c2CN(C2CCC(=O)NC2=O)C3=O)nc2[nH]c3cc(-c4c(C)noc4C)c(OC)cc3c12` (stereo not drawn) [BETd-260] the “drug exposure in plasma and xenograft tumor tissue” value [2] was “much higher than that of BETd-246”, the “BET protein levels in xenograft tumors” value (BET proteins [11]) was “effectively reduced BET protein levels” and the antitumor activity ([4]; 5 mg/kg, 3 times per week for 3 weeks, compared with BETd-246 at 10 mg/kg) was “much stronger antitumor activity than BETd-246”. The “weight loss or overt toxicity” value [4] was “Neither BETd-246 nor BETd-260 caused significant weight loss”, the “effect on BET protein levels” value (BRD2, BRD3 and BRD4) was “potently depleted BET proteins at low nanomolar concentrations” and the “drug exposure in plasma and xenograft tumor tissue” value [6] was “much higher than that of BETd-246”. For the same molecule, the “BET protein levels in xenograft tumors” value (BET proteins [12]) was “effectively reduced BET protein levels” and the “times more potent than BETd-246 in growth inhibition” value (TNBC cell lines [10]; TNBC cells) was 2-7 times.
With `CCn1nc(C2CC2)cc1Nc1nc(COC)nc2[nH]c3cc(-c4c(C)noc4C)c(OC)cc3c12` [BETi-211] the “weight loss or apparent toxicity” value (WHIM24 PDX model) was “Neither BETi-211 nor BETd-246 caused significant weight loss”, the pKi (BET proteins [13]) was > 9.00 and the “times more potent than RX-37, JQ-1, OTX-015 or IBET-762” value (BET proteins [13]) was 10-100 times. The “synergism with either BM-1197 or ABT-263” value (TNBC cell lines [5]) was “No clear synergism”, the “effect on BET protein levels” value (BRD2, BRD3 and BRD4) was “did not degrade BET proteins” and the “increase of BRD2 protein level” value (MDA-MB-468 cells; 1000 nM, MDA-MB-468) was 2 fold. The tumor growth inhibition ([8]; 50 mg/kg, daily, 5 days a week for 2 weeks) was “failed to achieve tumor growth inhibition”, the “weight loss or apparent toxicity” value [8] was “No significant weight loss” and the apoptosis induction (TNBC cell lines [14]; 1000 nM, 48 h treatment) was 3-25%. For the same molecule, the growth inhibition (TNBC cell lines [10]; at 2.5 μM, achieved in 2 of the 13 cell lines) was ≥ 90% and the pIC50 (TNBC cell lines [10]) was > 6.00.
In the case of `Cc1sc2c(c1C)C(c1ccc(Cl)cc1)=N[C@@H](CC(=O)OC(C)(C)C)c1nnc(C)n1-2` [JQ1], the “expression of BRD2 and MCL1” value (MCL1) was “increased expression of BRD2 and MCL1”.
In the case of `O=C1CCC(N2C(=O)c3ccccc3C2=O)C(=O)N1` (stereo not drawn) [Thalidomide, thalidomide, reference compound], the “effect on BET protein levels” value (BRD2, BRD3 and BRD4) was “no significant effect” and the “effect on apoptosis induction and cell proliferation” value (TNBC cell lines [14]; alone) was “no significant effect”.
For `Cc1sc2c(c1C)C(c1ccc(Cl)cc1)=N[C@@H](CC(=O)NCCCCNC(=O)COc1cccc3c1C(=O)N(C1CCC(=O)NC1=O)C3=O)c1nnc(C)n1-2` (stereo partly drawn) [dBET1, reference compound], the BET protein depletion (BRD2, BRD3 and BRD4; 500 nM, MDA-MB-468 cells, 12 h) was “effectively depleted BET proteins” and the “expression of BRD2 and MCL1” value (MCL1) was “downregulated MCL1 expression”.
